Test results from ChEMBL document CHEMBL4261522, “Discovery of potential antifungal triazoles: design, synthesis, biological evaluation, and preliminary antifungal mechanism exploration” (Medchemcomm, 2017).
≈ marks a conversion by molar mass, not a printed value.

Key:
Assay type in all cases: functional
[1] = tested on: Aspergillus flavus; experiment: Antifungal activity against Aspergillus flavus by two-fold serial dilution method
Method in brief: (§1)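 MIC by standard two-fold serial dilution in 96-well microplates following NCCLS guidelines. Strains were supplied by Southwest University School of Pharmaceutical Sciences and Third Military Medical University College of Pharmacy.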

[2] = tested on: Kregervanrija fluxuum; experiment: Antifungal activity against Candida mycoderma by two-fold serial dilution method; method in brief: as §1
[3] = tested on: Candida albicans; experiment: Antifungal activity against Candida albicans by two-fold serial dilution method; method in brief: as §1
[4] = tested on: Saccharomyces cerevisiae; experiment: Antifungal activity against Saccharomyces cerevisiae by two-fold serial dilution method; method in brief: as §1
[5] = tested on: Cyberlindnera jadinii; experiment: Antifungal activity against Candida utilis by two-fold serial dilution method; details: Williopsis jadinii; method in brief: as §1
[6] = tested on: Aspergillus flavus; experiment: Potency index, ratio of fluconazole MIC to compound MIC for Aspergillus flavus by two-fold serial dilution method
[7] = tested on: Aspergillus flavus; experiment: Potency index, ratio of miconazole MIC to compound MIC for Aspergillus flavus by two-fold serial dilution method
[8] = tested on: Saccharomyces cerevisiae; experiment: Potency index, ratio of miconazole MIC to compound MIC for Saccharomyces cerevisiae
[9] = tested on: Cyberlindnera jadinii; experiment: Potency index, ratio of miconazole MIC to compound MIC for Candida utilis by two-fold serial dilution method
[10] = tested on: Kregervanrija fluxuum; experiment: Potency index, ratio of miconazole MIC to compound MIC for Candida mycoderma

SMILES	MIC [1] [µg/mL]	MIC [2] [µg/mL]	MIC [3] [µg/mL]	MIC [4] [µg/mL]	MIC [5] [µg/mL]	Ratio [6]	Ratio [7]	Ratio [8]	Ratio [9]	Ratio [10]
Fc1ccc(C(Cn2c[n+](Cc3ccc(Cl)c(Cl)c3)cn2)OCc2ccc(Cl)c(Cl)c2)c(F)c1.[Cl-] (stereo not given)	64	64	32	16	32	–	–	–	–	–
Fc1ccc(COC(Cn2c[n+](Cc3ccc(F)cc3F)cn2)c2ccc(F)cc2F)c(F)c1.[Cl-] (stereo not given)	> 256	> 256	> 256	128	> 256	–	–	–	–	–
Fc1ccc(C(Cn2cncn2)OCc2ccc(Cl)cc2)c(F)c1 (stereo not given)	8 (≈ 22.9 µM)	16 (≈ 45.7 µM)	8 (≈ 22.9 µM)	16 (≈ 45.7 µM)	4 (≈ 11.4 µM)	–	–	–	–	–
Fc1ccc(COC(Cn2cncn2)c2ccc(F)cc2F)c(F)c1 (stereo not given)	16 (≈ 45.5 µM)	8 (≈ 22.8 µM)	4 (≈ 11.4 µM)	4 (≈ 11.4 µM)	4 (≈ 11.4 µM)	16	16	–	–	–
CCCCCCCCCCCCOC(Cn1cncn1)c1ccc(F)cc1F (stereo not given)	128 (≈ 325 µM)	> 256	> 256	8 (≈ 20.3 µM)	> 256	–	–	4	–	–
Fc1ccc(C(Cn2cncn2)OCc2cccc(Cl)c2)c(F)c1 (stereo not given)	32 (≈ 91.5 µM)	16 (≈ 45.7 µM)	16 (≈ 45.7 µM)	16 (≈ 45.7 µM)	8 (≈ 22.9 µM)	–	–	–	–	–
CCCCOC(Cn1cncn1)c1ccc(F)cc1F (stereo not given)	128 (≈ 455 µM)	64 (≈ 228 µM)	64 (≈ 228 µM)	128 (≈ 455 µM)	8 (≈ 28.4 µM)	–	–	–	2	–
Fc1ccc(C(Cn2cncn2)OCCCCCCOC(Cn2cncn2)c2ccc(F)cc2F)c(F)c1 (stereo not given)	256 (≈ 481 µM)	256 (≈ 481 µM)	256 (≈ 481 µM)	128 (≈ 240 µM)	> 256	–	–	–	–	–
CCCOC(Cn1cncn1)c1ccc(F)cc1F (stereo not given)	128 (≈ 479 µM)	1 (≈ 3.74 µM)	4 (≈ 15 µM)	64 (≈ 239 µM)	32 (≈ 120 µM)	–	–	–	–	8
Fc1ccc(C(Cn2cncn2)OCCOC(Cn2cncn2)c2ccc(F)cc2F)c(F)c1 (stereo not given)	256 (≈ 537 µM)	256 (≈ 537 µM)	64 (≈ 134 µM)	8 (≈ 16.8 µM)	8 (≈ 16.8 µM)	–	–	–	–	–
Clc1ccc(COC(Cn2ccnc2)c2ccc(Cl)cc2Cl)c(Cl)c1 (stereo not given) [MICONAZOLE]	256 (≈ 615 µM)	8 (≈ 19.2 µM)	4 (≈ 9.61 µM)	32 (≈ 76.9 µM)	16 (≈ 38.4 µM)	–	–	–	–	–
OC(Cn1cncn1)c1ccc(F)cc1F (stereo not given)	> 256	256 (≈ 1140 µM)	128 (≈ 568 µM)	> 256	256 (≈ 1140 µM)	–	–	–	–	–
OC(Cn1cncn1)(Cn1cncn1)c1ccc(F)cc1F [FLUCONAZOLE]	256 (≈ 836 µM)	4 (≈ 13.1 µM)	1 (≈ 3.27 µM)	16 (≈ 52.2 µM)	8 (≈ 26.1 µM)	–	–	–	–	–
